Calls of active or inactive are those of the source. No cut-off for these calls is given here.
Tests used:
[1] = target: Disintegrin and metalloproteinase domain-containing protein 12 (Homo sapiens) (UniProt O43184); experiment: Inhibition of human recombinant ADAM12 at 200 uM by HxBPyne probe-based competitive activity based protein profiling assay in presence of 200 uM HxBpane competitor
How it was run: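 Metalloprotease at 1.6 μM final in PBS, without liver proteome. HxBPyne probe cocktail 20 μM final, with inhibitor 200 μM or DMSO. Preincubated 30 min on ice, then irradiated 365 nm for 1 h on ice. Rhodamine-azide click chemistry, then SDS-PAGE and in-gel fluorescence scanning. Integrated band intensity expressed as % of DMSO control.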

[2] = target: Matrix metalloproteinase-15 (Homo sapiens) (UniProt P51511); experiment: Inhibition of human recombinant MMP15 at 200 uM by HxBPyne probe-based competitive activity based protein profiling assay in presence of 5 uM HxBpane competitor
How it was run: (§1)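 Recombinant enzyme at 0.5 μM final in mouse liver soluble proteome (1 mg protein/mL in PBS). HxBPyne probe cocktail 0.5 μM total final, with inhibitor 200 μM or DMSO. Preincubated 30 min on ice, then UV 365 nm for 1 h on ice. Rhodamine-azide click chemistry, 1 h RT in dark. SDS-PAGE with in-gel fluorescence; band intensity given as % of DMSO control.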

[3] = target: T1, A disintegrin and metalloproteinase with thrombospondin motifs 5 (Homo sapiens) (UniProt Q9UNA0); experiment: Inhibition of human recombinant ADAMTS5 at 200 uM by HxBPyne probe-based competitive activity based protein profiling assay in presence of 5 uM HxBpane competitor; how it was run: as §1
T1 sequence (whole entry): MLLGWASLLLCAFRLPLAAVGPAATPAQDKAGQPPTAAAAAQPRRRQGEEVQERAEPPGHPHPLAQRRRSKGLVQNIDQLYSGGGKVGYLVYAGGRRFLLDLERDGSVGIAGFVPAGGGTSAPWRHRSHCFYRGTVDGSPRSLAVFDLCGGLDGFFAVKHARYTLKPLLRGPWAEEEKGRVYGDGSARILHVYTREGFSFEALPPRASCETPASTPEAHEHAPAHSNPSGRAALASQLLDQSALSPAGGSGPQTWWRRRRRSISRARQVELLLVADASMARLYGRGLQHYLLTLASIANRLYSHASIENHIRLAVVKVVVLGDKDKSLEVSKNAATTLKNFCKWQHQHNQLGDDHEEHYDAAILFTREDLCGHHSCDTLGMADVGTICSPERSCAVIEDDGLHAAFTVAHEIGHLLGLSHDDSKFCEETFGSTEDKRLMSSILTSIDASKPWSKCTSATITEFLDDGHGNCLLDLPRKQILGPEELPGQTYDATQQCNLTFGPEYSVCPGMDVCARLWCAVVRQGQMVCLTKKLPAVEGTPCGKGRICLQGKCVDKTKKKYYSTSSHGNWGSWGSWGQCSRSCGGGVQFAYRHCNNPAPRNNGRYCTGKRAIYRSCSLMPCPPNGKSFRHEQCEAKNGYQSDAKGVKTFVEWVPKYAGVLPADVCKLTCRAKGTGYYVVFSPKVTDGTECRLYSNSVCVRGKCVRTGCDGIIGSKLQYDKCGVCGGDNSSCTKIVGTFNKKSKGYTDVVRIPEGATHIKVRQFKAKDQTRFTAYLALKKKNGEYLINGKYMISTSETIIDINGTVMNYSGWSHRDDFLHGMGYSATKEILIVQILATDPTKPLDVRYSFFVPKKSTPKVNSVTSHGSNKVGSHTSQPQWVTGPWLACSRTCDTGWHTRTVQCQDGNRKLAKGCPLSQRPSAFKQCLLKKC

[4] = target: Endoplasmic reticulum aminopeptidase 2 (Homo sapiens) (UniProt Q6P179); experiment: Inhibition of human recombinant L-RAP at 200 uM by HxBPyne probe-based competitive activity based protein profiling assay in presence of 5 uM HxBpane competitor; how it was run: as §1
[5] = target: Endoplasmic reticulum aminopeptidase 1 (Homo sapiens) (UniProt Q9NZ08); experiment: Inhibition of human recombinant PILS-AP at 200 uM by HxBPyne probe-based competitive activity based protein profiling assay in presence of 5 uM HxBpane competitor; how it was run: as §1
Neutrophil collagenase = Neutrophil collagenase (Homo sapiens, UniProt P22894); experiment: Inhibition of human recombinant MMP8 by fluorogenic substrate assay
How it was run: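 Enzyme (MMP8 6 nM, MMP9 2 nM, MMP13 1.5 nM final) preincubated with inhibitor 30 min in 50 mM HEPES pH 7.5, 10 mM CaCl2, 0.05% Brij-35, at RT. Mca-PLGL-Dpa-AR-NH2 added at 5 μM; fluorescence (ex 328/em 393 nm) read each minute for 10 min. Initial rates by linear least squares; IC50 from variable-slope sigmoidal fit. Triplicate; mean with 95% CI.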

[6] = target: A disintegrin and metalloproteinase with thrombospondin motifs 4 (Homo sapiens) (UniProt O75173); experiment: Inhibition of human recombinant ADAMTS4 at 200 uM by HxBP-Rh probe-based competitive activity based protein profiling assay in presence of 200 uM HxBP-alkyne
How it was run: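 Enzyme 0.5 μM final, in PBS (ADAMTS4, neprilysin) or in 1 mg/mL mouse liver soluble proteome (MMP9). HxBP-Rh probe 0.5 μM final with 200 μM inhibitor or DMSO. Preincubated 30 min on ice, UV 365 nm 1 h on ice. Deglycosylated with PNGase F, then SDS-PAGE with fluorescence scanning. Activity given relative to DMSO control.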

[7] = target: Matrix metalloproteinase-14 (Homo sapiens) (UniProt P50281); experiment: Inhibition of human recombinant MMP14 at 200 uM by HxBPyne probe-based competitive activity based protein profiling assay in presence of 5 uM HxBpane competitor; how it was run: as §1

Sequence of Matrix metalloproteinase-15 (Homo sapiens) (P51511 132-669 limits assumed): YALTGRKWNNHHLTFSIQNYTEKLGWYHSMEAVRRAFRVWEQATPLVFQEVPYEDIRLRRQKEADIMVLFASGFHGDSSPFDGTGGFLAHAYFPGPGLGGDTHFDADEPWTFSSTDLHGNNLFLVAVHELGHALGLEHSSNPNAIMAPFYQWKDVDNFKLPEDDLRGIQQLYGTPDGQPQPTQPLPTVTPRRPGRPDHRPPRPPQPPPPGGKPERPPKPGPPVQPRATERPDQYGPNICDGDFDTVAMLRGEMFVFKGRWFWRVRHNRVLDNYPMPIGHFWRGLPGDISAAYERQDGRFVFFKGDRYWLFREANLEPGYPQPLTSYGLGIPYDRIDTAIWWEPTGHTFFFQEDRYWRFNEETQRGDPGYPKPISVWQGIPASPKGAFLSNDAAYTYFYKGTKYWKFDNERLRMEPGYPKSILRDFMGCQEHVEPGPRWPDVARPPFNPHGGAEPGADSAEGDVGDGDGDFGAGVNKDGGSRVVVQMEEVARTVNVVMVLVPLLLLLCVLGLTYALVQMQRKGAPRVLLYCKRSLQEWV
Sequence of A disintegrin and metalloproteinase with thrombospondin motifs 4 (Homo sapiens) (O75173 whole entry): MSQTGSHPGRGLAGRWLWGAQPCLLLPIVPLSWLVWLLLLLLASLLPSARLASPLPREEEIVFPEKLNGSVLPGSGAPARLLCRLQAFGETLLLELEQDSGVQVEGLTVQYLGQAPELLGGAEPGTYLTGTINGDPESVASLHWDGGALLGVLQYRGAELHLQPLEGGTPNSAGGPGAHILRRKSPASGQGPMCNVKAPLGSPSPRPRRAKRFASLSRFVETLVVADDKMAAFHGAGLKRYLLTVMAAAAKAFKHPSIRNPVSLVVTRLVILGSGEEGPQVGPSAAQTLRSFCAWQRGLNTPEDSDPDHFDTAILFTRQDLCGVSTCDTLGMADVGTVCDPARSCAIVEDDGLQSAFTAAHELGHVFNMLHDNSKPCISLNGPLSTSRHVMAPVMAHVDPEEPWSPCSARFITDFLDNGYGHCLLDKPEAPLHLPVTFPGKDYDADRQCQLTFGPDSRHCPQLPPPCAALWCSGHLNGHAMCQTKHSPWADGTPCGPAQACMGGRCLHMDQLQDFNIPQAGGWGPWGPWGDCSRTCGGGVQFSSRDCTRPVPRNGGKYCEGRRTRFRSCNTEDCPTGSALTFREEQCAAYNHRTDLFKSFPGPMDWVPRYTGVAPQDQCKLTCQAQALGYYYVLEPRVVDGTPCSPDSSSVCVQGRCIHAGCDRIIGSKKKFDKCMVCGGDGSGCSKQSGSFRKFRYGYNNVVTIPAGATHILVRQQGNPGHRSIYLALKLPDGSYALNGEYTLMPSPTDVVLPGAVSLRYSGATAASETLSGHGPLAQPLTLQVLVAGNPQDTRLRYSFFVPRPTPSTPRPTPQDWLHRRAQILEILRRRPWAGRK
Sequence of Neutrophil collagenase (P22894 whole entry): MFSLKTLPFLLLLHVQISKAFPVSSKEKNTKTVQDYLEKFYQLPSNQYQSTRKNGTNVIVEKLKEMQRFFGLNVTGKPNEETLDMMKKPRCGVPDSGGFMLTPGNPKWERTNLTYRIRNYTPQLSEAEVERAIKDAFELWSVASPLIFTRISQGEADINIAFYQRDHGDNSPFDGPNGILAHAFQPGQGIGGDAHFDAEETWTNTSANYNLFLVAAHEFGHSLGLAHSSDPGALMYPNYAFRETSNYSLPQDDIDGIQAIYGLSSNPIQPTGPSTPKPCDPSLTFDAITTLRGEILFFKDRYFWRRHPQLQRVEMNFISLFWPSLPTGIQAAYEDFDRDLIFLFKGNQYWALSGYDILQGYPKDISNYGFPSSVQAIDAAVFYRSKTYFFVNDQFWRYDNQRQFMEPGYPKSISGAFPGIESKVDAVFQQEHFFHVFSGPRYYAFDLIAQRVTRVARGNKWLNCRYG
Sequence of Endoplasmic reticulum aminopeptidase 1 (Homo sapiens) (Q9NZ08 whole entry): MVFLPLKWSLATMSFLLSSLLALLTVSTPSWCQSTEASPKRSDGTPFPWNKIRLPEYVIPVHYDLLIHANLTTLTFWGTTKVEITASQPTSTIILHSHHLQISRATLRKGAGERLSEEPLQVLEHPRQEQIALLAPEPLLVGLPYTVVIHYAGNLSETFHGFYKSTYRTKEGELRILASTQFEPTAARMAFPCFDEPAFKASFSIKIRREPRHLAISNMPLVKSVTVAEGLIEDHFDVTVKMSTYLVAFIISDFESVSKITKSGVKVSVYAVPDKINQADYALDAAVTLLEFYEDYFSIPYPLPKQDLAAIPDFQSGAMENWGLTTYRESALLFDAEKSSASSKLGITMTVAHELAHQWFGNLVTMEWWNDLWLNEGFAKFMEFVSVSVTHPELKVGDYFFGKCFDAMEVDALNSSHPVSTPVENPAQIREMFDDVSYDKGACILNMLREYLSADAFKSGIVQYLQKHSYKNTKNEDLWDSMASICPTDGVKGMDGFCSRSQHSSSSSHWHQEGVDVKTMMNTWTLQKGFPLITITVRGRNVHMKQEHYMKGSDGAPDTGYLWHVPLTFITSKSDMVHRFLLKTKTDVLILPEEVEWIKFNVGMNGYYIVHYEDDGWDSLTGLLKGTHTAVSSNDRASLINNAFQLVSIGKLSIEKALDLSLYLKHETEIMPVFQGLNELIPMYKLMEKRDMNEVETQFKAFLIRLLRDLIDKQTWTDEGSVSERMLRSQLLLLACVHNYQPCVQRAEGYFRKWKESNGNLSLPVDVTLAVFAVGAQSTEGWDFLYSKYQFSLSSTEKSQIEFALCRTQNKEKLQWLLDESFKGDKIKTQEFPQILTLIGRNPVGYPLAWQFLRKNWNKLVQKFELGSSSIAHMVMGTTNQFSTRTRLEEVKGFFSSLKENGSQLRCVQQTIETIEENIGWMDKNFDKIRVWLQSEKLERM
Sequence of Endoplasmic reticulum aminopeptidase 2 (Homo sapiens) (Q6P179 whole entry): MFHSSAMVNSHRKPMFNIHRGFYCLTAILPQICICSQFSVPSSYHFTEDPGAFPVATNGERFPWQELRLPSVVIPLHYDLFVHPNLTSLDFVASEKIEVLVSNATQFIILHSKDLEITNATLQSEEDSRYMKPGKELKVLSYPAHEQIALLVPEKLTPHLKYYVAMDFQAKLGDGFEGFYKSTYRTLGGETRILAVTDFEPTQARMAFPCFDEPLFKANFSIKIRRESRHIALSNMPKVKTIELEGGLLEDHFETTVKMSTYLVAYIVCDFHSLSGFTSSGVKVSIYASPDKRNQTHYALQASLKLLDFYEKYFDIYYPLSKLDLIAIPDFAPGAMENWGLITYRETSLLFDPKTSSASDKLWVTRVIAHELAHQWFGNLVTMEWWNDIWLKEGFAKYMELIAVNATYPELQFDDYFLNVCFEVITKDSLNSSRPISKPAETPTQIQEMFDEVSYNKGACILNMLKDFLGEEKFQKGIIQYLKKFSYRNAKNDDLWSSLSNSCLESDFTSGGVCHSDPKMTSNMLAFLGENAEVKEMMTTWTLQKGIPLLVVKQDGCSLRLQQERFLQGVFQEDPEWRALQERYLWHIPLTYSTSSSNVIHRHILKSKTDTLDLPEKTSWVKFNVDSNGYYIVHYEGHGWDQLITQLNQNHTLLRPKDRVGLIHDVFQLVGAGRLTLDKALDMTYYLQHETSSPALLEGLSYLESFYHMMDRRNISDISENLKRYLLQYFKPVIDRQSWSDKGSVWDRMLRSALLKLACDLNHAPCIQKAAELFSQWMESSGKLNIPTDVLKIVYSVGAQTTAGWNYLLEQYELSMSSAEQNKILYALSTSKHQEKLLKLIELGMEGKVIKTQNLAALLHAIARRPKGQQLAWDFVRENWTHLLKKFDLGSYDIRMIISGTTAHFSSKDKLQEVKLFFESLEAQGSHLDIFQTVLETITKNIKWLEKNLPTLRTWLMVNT
Sequence of Disintegrin and metalloproteinase domain-containing protein 12 (Homo sapiens) (O43184 whole entry, the tested form may be a part): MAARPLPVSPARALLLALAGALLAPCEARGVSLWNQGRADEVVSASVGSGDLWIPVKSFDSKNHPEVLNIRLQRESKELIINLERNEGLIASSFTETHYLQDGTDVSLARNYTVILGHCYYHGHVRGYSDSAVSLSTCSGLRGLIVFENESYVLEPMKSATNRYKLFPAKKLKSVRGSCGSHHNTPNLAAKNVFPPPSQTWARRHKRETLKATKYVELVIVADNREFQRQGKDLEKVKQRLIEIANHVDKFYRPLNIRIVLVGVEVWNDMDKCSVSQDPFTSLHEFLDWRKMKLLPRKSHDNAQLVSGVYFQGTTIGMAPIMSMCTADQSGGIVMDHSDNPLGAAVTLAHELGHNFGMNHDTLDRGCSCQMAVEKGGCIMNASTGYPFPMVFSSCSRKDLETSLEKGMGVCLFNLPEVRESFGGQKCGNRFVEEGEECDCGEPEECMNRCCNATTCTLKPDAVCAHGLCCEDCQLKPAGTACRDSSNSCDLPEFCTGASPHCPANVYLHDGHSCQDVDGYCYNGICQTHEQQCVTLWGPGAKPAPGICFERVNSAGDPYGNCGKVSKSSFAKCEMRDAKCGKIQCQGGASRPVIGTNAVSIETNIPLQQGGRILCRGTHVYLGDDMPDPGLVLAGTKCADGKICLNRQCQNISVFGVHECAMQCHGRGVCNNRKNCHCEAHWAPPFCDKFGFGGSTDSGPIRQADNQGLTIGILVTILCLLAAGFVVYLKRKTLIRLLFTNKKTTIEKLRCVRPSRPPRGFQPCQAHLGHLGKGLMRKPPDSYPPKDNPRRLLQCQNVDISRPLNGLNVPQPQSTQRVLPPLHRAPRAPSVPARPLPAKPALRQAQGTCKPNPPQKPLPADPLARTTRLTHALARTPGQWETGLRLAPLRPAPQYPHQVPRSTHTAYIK

Row | Activity [1] | Activity [2] | Activity [3] | Activity [4] | Activity [5] | IC50 (Neutrophil collagenase) [µM] | Activity [6] | Activity [7] | SMILES
1 | inactive | inactive | inactive | inactive | inactive | > 100 | inactive | inactive | COc1ccc(CSc2nc(C)cc(O)n2)cc1
2 | inactive | inactive | inactive | inactive | inactive | > 100 | inactive | inactive | Oc1nc(SCc2ccc(Cl)cc2)nc2c1CCC2

Reference: ChEMBL document CHEMBL1140994, “Ranking the selectivity of PubChem screening hits by activity-based protein profiling: MMP13 as a case study” (Bioorg Med Chem, 2009)
